ChEMBL document CHEMBL1125672, “2-acetylpyridine thiosemicarbazones. 13. Derivatives with antifilarial activity” (1991)

Columns and labels:
Acanthocheilonema viteae [1] = assay: anti-filarial Activity was measured against Acanthocheilonema viteae in jirds at 12.5 mg/kg/day(5 days) dose; assay type: functional
Summary of the method: (§1)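 Jirds with established B. pahangi or A. viteae infections were given drug once daily for 5 days by subcutaneous injection, at the maximum tolerated dose and, where supply allowed, graded lower doses. Tolerance was first checked in noninfected jirds with a single 200 mg/kg oral or subcutaneous dose, watching 72 h for excessive weight loss or death. Macrofilarial suppression was the read-out.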

Brugia pahangi [2] = assay: anti-filarial Activity was measured against Brugia pahangi in jirds at 1.56 mg/kg/day(5 days) dose; assay type: functional; summary of the method: as §1
Brugia pahangi [3] = assay: anti-filarial Activity was measured against Brugia pahangi in jirds at 12.5 mg/kg/day(5 days) dose; assay type: functional; summary of the method: as §1
Acanthocheilonema viteae [4] = assay: anti-filarial Activity was measured against Acanthocheilonema viteae in jirds at 100 mg/kg/day(5 days) dose; assay type: functional; summary of the method: as §1
Acanthocheilonema viteae [5] = assay: anti-filarial Activity was measured against Acanthocheilonema viteae in jirds at 50 mg/kg/day(5 days) dose; assay type: functional; summary of the method: as §1
Brugia pahangi [6] = assay: anti-filarial Activity was measured against Brugia pahangi in jirds at 100 mg/kg/day(5 days) dose; assay type: functional; summary of the method: as §1
Brugia pahangi [7] = assay: anti-filarial Activity was measured against Brugia pahangi in jirds at 50 mg/kg/day(5 days) dose; assay type: functional; summary of the method: as §1
Acanthocheilonema viteae [8] = assay: anti-filarial Activity was measured against Acanthocheilonema viteae in jirds at 25 mg/kg/day(5 days) dose; assay type: functional; summary of the method: as §1
Acanthocheilonema viteae [9] = assay: anti-filarial Activity was measured against Acanthocheilonema viteae in jirds at 75 mg/kg/day(5 days) dose; assay type: functional; summary of the method: as §1
Brugia pahangi [10] = assay: anti-filarial Activity was measured against Brugia pahangi in jirds at 25 mg/kg/day(5 days) dose; assay type: functional; summary of the method: as §1
Brugia pahangi [11] = assay: anti-filarial Activity was measured against Brugia pahangi in jirds at 75 mg/kg/day(5 days) dose; assay type: functional; summary of the method: as §1
Brugia pahangi [12] = assay: anti-filarial Activity was measured against Brugia pahangi in jirds at 100 mg/kg/day(5 days) dose;toxic; assay type: functional, organism-based; summary of the method: as §1
Acanthocheilonema viteae [13] = assay: anti-filarial Activity was measured against Acanthocheilonema viteae in jirds at 1.56 mg/kg/day(5 days) dose; assay type: functional; summary of the method: as §1
Acanthocheilonema viteae [14] = assay: anti-filarial Activity was measured against Acanthocheilonema viteae in jirds at 200 mg/kg/day(5 days) dose; assay type: functional; summary of the method: as §1
Brugia pahangi [15] = assay: anti-filarial Activity was measured against Brugia pahangi in jirds at 200 mg/kg/day(5 days) dose; assay type: functional; summary of the method: as §1
Acanthocheilonema viteae [16] = assay: anti-filarial Activity was measured against Acanthocheilonema viteae in jirds at 6.25 mg/kg/day(5 days) dose; assay type: functional; summary of the method: as §1
Brugia pahangi [17] = assay: anti-filarial Activity was measured against Brugia pahangi in jirds at 6.25 mg/kg/day(5 days) dose; assay type: functional; summary of the method: as §1

Structure (SMILES) | Suppression (Acanthocheilonema viteae [1]) | Suppression (Brugia pahangi [3]) | Suppression (Acanthocheilonema viteae [4]) | Suppression (Acanthocheilonema viteae [5]) | Suppression (Brugia pahangi [6]) | Suppression (Brugia pahangi [7]) | Suppression (Acanthocheilonema viteae [8]) | Suppression (Brugia pahangi [10]) | further results
C/C(=N\NC(=S)N1CCCC1)c1ccccn1 | 31% | 86% | – | – | – | – | – | – | Suppression (Brugia pahangi [2]): 46%
C/C(=N\N=C(/S)Nc1c(N)c2ccccc2c2ccccc12)c1ccccn1 | – | – | 23% | 23% | 33% | 5% | – | – | –
C/C(=N\N=C(/S)Nc1ccc(C)cc1N)c1ccccn1 | – | – | 72% | 75% | 100% | 100% | 44% | 29% | Suppression (Acanthocheilonema viteae [9]): 72%; Suppression (Brugia pahangi [11]): 100%
C/C(=N\N=C(/S)Nc1cc2ccccc2cc1N)c1ccccn1 | – | – | 37% | 4% | 49% | – | – | – | –
C/C(=N\NC(N)=S)c1ccccn1 | 42% | 53% | – | – | – | – | – | – | Suppression (Brugia pahangi [2]): 41%; Suppression (Brugia pahangi [12]): Toxic; Suppression (Acanthocheilonema viteae [13]): 60%
C/C(=N\N=C(/S)Nc1cccc(N)c1)c1ccccn1 | – | – | 43% | – | 17% | – | – | – | –
C/C(=N\N=C(/S)N1CCCCCCCC1)c1ccccn1 | – | – | – | 74% | – | 16% | – | – | –
C/C(=N\N=C(/S)Nc1ccc(N)cc1)c1ccccn1 | – | – | 34% | – | 39% | – | 9% | 5% | Suppression (Acanthocheilonema viteae [14]): 25%; Suppression (Brugia pahangi [15]): 60%
C/C(=N\N=C(/S)N1CCN(c2ccc(Cl)cc2)CC1)c1ccccn1 | – | – | 85% | – | 14% | – | – | 6% | –
C/C(=N\N=C(/S)Nc1ccccc1N)c1ccccc1 | – | – | 9% | – | 15% | – | 15% | 6% | Suppression (Acanthocheilonema viteae [14]): 19%; Suppression (Brugia pahangi [15]): 71%
C/C(=N\N=C(/S)N1CCCCC1)c1ccccn1 | 14% | 65% | – | – | – | – | – | – | Suppression (Acanthocheilonema viteae [16]): 25%; Suppression (Brugia pahangi [17]): 18%
C/C(=N\N=C(/S)Nc1cccc(N)n1)c1ccccn1 | – | – | 14% | 14% | 55% | 5% | – | – | –
C/C(=N\NC(=S)N1CCN(c2ccccn2)CC1)c1ccccn1 | – | – | – | – | – | – | – | – | Suppression (Acanthocheilonema viteae [16]): 100%; Suppression (Brugia pahangi [17]): -5%; Suppression (Acanthocheilonema viteae [13]): 40%
C/C(=N\N=C(/S)NCCN)c1ccccn1 | -40% | -3% | – | – | – | – | 72% | 26% | –
C/C(=N\NC(S)=Nc1ccccc1N)c1ccccn1.Cl.Cl | 36% | 29% | 100% | 100% | 100% | 100% | 100% | 100% | –
C/C(=N\NC(=S)Nc1ccccc1)c1ccccn1 | – | – | – | 25% | – | 97% | 44% | 17% | –
